Results reported in ChEMBL document CHEMBL3865784 (Eur J Med Chem, 2016).
Active and inactive are the calls of the source. The calls are words filed in the database; no cut-off is given here.

Key:
[1] = Cytotoxicity against NQO1-deficient human HL60 cells assessed as reduction in cell viability after 72 hrs by MTT assay; format: functional, cell-based; details: HL-60, 72 h
Summary of the method: (§1)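 Cancer lines from NCI, grown in RPMI 1640 with 10% FBS, 2 mM L-glutamine, penicillin/streptomycin, 37 °C, 5% CO2; seeded 0.1 × 10^6 cells/well (HL-60) or 0.7 × 10^5 cells/well (solid tumours). Compounds in DMSO, final 0.1% v/v; DMSO vehicle as negative control.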

[2] = Cytotoxicity against human HCT116 cells expressing NQO1 assessed as reduction in cell viability after 72 hrs by MTT assay; format: functional, cell-based; details: HCT-116, 72 h; summary of the method: as §1
[3] = Cytotoxicity against human PC3 cells overexpressing NQO1 assessed as reduction in cell viability after 72 hrs by MTT assay; format: functional, cell-based; details: PC-3, 72 h
[4] = Cytotoxicity against human SF295 cells overexpressing NQO1 assessed as reduction in cell viability after 72 hrs by MTT assay; format: functional, cell-based; details: SF-295, 72 h
[5] = Cytotoxicity against human MDA-MB-435 cells overexpressing NQO1 assessed as reduction in cell viability after 72 hrs by MTT assay; format: functional, cell-based; details: MDA-MB-435, 72 h; summary of the method: as §1
[6] = Cytotoxicity against human OVCAR8 cells overexpressing NQO1 assessed as reduction in cell viability after 72 hrs by MTT assay; format: functional, cell-based; details: OVCAR-8, 72 h; summary of the method: as §1
[7] = Cytotoxicity against NQO1-deficient human PBMC assessed as reduction in cell viability after 72 hrs by MTT assay; format: toxicity, cell-based; details: for IC50: pbmc
[8] = Cytotoxicity against NQO1-deficient chinese hamster V79 cells assessed as reduction in cell viability after 72 hrs by MTT assay; format: toxicity, cell-based, Cricetulus griseus; details: for IC50: v79
[9] = species on record: Mus musculus; assay: (§2) Cytotoxicity against NQO1-deficient mouse L929 cells assessed as reduction in cell viability after 72 hrs by MTT assay; format: toxicity, cell-based; details: l929
[10] = system: HL-60; assay: Selectivity index, ratio of IC50 for NQO1-deficient human PBMC to IC50 for NQO1-deficient human HL60 cells
Summary of the method: (§3)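 Selectivity index is IC50 in the normal cells divided by IC50 in the cancer line. Normal cells: V79 and L929 in DMEM, PBMC in RPMI with phytohaemagglutinin. Cancer lines in RPMI with 10% FBS, seeded at 0.1 × 10^6 (HL-60) or 0.7 × 10^5 cells/well (solid tumors). Absorbance 550 nm; nonlinear regression.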

[11] = system: HL-60; assay: Selectivity index, ratio of IC50 for NQO1-deficient chinese hamster V79 cells to IC50 for NQO1-deficient human HL60 cells; format: functional; summary of the method: as §3
[12] = system: L929; assay: Selectivity index, ratio of IC50 for NQO1-deficient mouse L929 cells to IC50 for NQO1-deficient human HL60 cells; format: functional; summary of the method: as §3
[13] = system: HCT-116; assay: Selectivity index, ratio of IC50 for NQO1-deficient human PBMC to IC50 for human HCT116 cells expressing NQO1
Summary of the method: (§4)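 Selectivity index is IC50 in the normal cells divided by IC50 in the cancer line. All IC50s come from 72 h MTT assays. Normal cells: V79 and L929 in DMEM, PBMC in RPMI with phytohaemagglutinin. Cancer lines in RPMI with 10% FBS, seeded at 0.1 × 10^6 (HL-60) or 0.7 × 10^5 cells/well (solid tumors). Absorbance 550 nm; nonlinear regression.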

[14] = system: HCT-116; assay: Selectivity index, ratio of IC50 for NQO1-deficient chinese hamster V79 cells to IC50 for human HCT116 cells expressing NQO1; summary of the method: as §4
[15] = system: HCT-116; assay: Selectivity index, ratio of IC50 for NQO1-deficient mouse L929 cells to IC50 for human HCT116 cells expressing NQO1; summary of the method: as §4
[16] = system: PC-3; assay: Selectivity index, ratio of IC50 for NQO1-deficient human PBMC to IC50 for human PC3 cells overexpressing NQO1; summary of the method: as §3
[17] = system: V79; assay: Selectivity index, ratio of IC50 for NQO1-deficient chinese hamster V79 cells to IC50 for human PC3 cells overexpressing NQO1; summary of the method: as §3
[18] = system: L929; assay: Selectivity index, ratio of IC50 for NQO1-deficient mouse L929 cells to IC50 for human PC3 cells overexpressing NQO1; summary of the method: as §3
[19] = system: SF-295; assay: Selectivity index, ratio of IC50 for NQO1-deficient human PBMC to IC50 for human SF295 cells overexpressing NQO1; summary of the method: as §3
[20] = system: SF-295; assay: Selectivity index, ratio of IC50 for NQO1-deficient chinese hamster V79 cells to IC50 for human SF295 cells overexpressing NQO1; summary of the method: as §3
[21] = system: L929; assay: Selectivity index, ratio of IC50 for NQO1-deficient mouse L929 cells to IC50 for human SF295 cells overexpressing NQO1; summary of the method: as §3
[22] = Selectivity index, ratio of IC50 for NQO1-deficient human PBMC to IC50 for human MDA-MB-435 cells overexpressing NQO1; summary of the method: as §3
[23] = system: V79; assay: Selectivity index, ratio of IC50 for NQO1-deficient chinese hamster V79 cells to IC50 for human MDA-MB-435 cells overexpressing NQO1; summary of the method: as §3
[24] = system: L929; assay: Selectivity index, ratio of IC50 for NQO1-deficient mouse L929 cells to IC50 for human MDA-MB-435 cells overexpressing NQO1; summary of the method: as §3
[25] = system: OVCAR-8; assay: Selectivity index, ratio of IC50 for NQO1-deficient human PBMC to IC50 for human OVCAR8 cells overexpressing NQO1; summary of the method: as §4
[26] = system: OVCAR-8; assay: Selectivity index, ratio of IC50 for NQO1-deficient chinese hamster V79 cells to IC50 for human OVCAR8 cells overexpressing NQO1; summary of the method: as §4
[27] = system: L929; assay: Selectivity index, ratio of IC50 for NQO1-deficient mouse L929 cells to IC50 for human OVCAR8 cells overexpressing NQO1; summary of the method: as §3
[28] = system: PC-3; assay: Induction of apoptosis in human PC3 cells assessed as externalization of phosphatidylserine on cell surface by measuring early apoptotic cells at 5 uM after 6 hrs by Annexin-V/FITC/PI staining by flow cytometry (reference value: 0.93 +/- 0.05%); format: functional
[29] = system: PC-3; assay: Induction of apoptosis in human PC3 cells assessed as externalization of phosphatidylserine on cell surface by measuring early apoptotic cells at 5 uM pretreated with NAC measured after 6 hrs by Annexin-V/FITC/PI staining by flow cytometry (reference value: 0.93 +/- 0.05%); format: functional
[30] = system: PC-3; assay: Induction of apoptosis in human PC3 cells assessed as externalization of phosphatidylserine on cell surface by measuring late apoptotic cells at 5 uM pretreated with NAC measured after 6 hrs by Annexin-V/FITC/PI staining by flow cytometry (reference value: 0%); format: functional
[31] = system: PC-3; assay: Induction of apoptosis in human PC3 cells assessed as externalization of phosphatidylserine on cell surface by measuring early apoptotic cells at 5 uM cotreated with NQO1 inhibitor dicoumarol measured after 6 hrs by Annexin-V/FITC/PI staining by flow cytometry (reference value: 0.93 +/- 0.05%); format: functional; parameters: scale not given: the % may be the effect or the level left
[32] = system: PC-3; assay: Induction of apoptosis in human PC3 cells assessed as externalization of phosphatidylserine on cell surface by measuring late apoptotic cells at 5 uM cotreated with NQO1 inhibitor dicoumarol measured after 6 hrs by Annexin-V/FITC/PI staining by flow cytometry (reference value: 0%); format: functional; parameters: scale not given: the % may be the effect or the level left
[33] = system: PC-3; assay: Induction of apoptosis in human PC3 cells assessed as externalization of phosphatidylserine on cell surface by measuring late apoptotic cells at 5 uM after 6 hrs by Annexin-V/FITC/PI staining by flow cytometry (reference value: 0%); format: functional
[34] = target: NAD(P)H dehydrogenase [quinone] 1 (Homo sapiens) (UniProt P15559); assay: Activation of NQO1 in human PC3 cells assessed as induction of ROS generation at 5 uM after 1 hr by H2DCFDA probe based flow cytometric analysis; format: cell-based; details: PC-3
[35] = as §2; format: toxicity, cell-based; details: mouse, NQO1-deficient L929 cells

Chain of NAD(P)H dehydrogenase [quinone] 1 (Homo sapiens) (P15559 whole entry): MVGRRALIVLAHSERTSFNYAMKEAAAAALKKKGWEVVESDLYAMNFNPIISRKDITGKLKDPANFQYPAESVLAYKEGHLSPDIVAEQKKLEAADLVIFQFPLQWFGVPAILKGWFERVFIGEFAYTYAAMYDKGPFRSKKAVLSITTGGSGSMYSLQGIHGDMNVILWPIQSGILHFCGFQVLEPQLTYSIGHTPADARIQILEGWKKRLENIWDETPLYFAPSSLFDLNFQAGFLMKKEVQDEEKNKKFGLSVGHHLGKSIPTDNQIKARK

| Compound | IC50 [1] [nM] | IC50 [2] [nM] | IC50 [3] [nM] | IC50 [4] [nM] | IC50 [5] [nM] | IC50 [6] [nM] | IC50 [7] [nM] | IC50 [8] [nM] | IC50 [9] [nM] | Ratio IC50 [10] | Ratio IC50 [11] | Ratio IC50 [12] | Ratio IC50 [13] | Ratio IC50 [14] | Ratio IC50 [15] | Ratio IC50 [16] | Ratio IC50 [17] | Ratio IC50 [18] | Ratio IC50 [21] | Activity [28] [%] | further results |
| --- | --- | --- | --- | --- | --- | --- | --- | --- | --- | --- | --- | --- | --- | --- | --- | --- | --- | --- | --- | --- | --- |
| [N-]=[N+]=NCC1CC2=C(O1)C(=O)c1ccccc1C2=O (centres undefined) | 310 | 240 | 390 | 350 | 200 | 350 | 3210 | 2470 | 2150 | 10.3 | 7.9 | 6.9 | 13.3 | 10.2 | 8.9 | 8.2 | 6.3 | 5.5 | 6.1 | – | Ratio IC50 [19]: 9.1; Ratio IC50 [20]: 7; Ratio IC50 [22]: 16; Ratio IC50 [23]: 12.3; Ratio IC50 [24]: 10.7; Ratio IC50 [25]: 9.1; Ratio IC50 [26]: 7; Ratio IC50 [27]: 6.1 |
| CC1(C)OC2=C(C(=O)c3ccccc3C2=O)C1Nc1cccc(-c2cn(C[Se]c3ccccc3)nn2)c1 (centres undefined) | 1080 | 1280 | 1710 | 1080 | 880 | 680 | 3330 | 3780 | 3380 | 3 | 3.5 | 3.1 | 2.6 | 2.9 | 2.6 | 1.9 | 2.2 | 1.9 | 3.1 | – | Ratio IC50 [19]: 3; Ratio IC50 [20]: 3.5; Ratio IC50 [22]: 3.7; Ratio IC50 [23]: 4.2; Ratio IC50 [24]: 3.8; Ratio IC50 [25]: 4.8; Ratio IC50 [26]: 5.5; Ratio IC50 [27]: 4.9 |
| CC1(C)OC2=C(C(=O)C(=O)c3ccccc32)C1n1cc(C[Se]c2ccccc2)nn1 (centres undefined) | 1290 | – | 2430 | 1310 | 1060 | 2260 | 1760 | 2650 | 2300 | – | – | – | – | – | – | – | – | – | – | 15.07 | Activity [29]: 1.12%; Activity [30]: 0%; Activity [31]: 1.26%; Activity [32]: 0% |
| O=c1oc2ccccc2c(O)c1Cc1c(O)c2ccccc2oc1=O [DICUMAROL] | – | – | – | – | – | – | – | – | – | – | – | – | – | – | – | – | – | – | – | 0.95 | Activity [33]: 0% |
| CC(=O)N[C@@H](CS)C(=O)O [ACETYLCYSTEINE] | – | – | – | – | – | – | – | – | – | – | – | – | – | – | – | – | – | – | – | 0.87 | Activity [33]: 0% |
| CC1(C)OC2=C(C(=O)C(=O)c3ccccc32)C1Nc1cccc(-c2cn(C[Se]c3ccccc3)nn2)c1 (centres undefined) | 70 | 140 | 380 | 340 | 230 | 200 | 1390 | 1130 | 940 | 19.8 | 16.1 | 13.4 | 9.9 | 8 | 6.7 | 3.6 | 2.9 | 2.4 | 2.7 | 16.61 | Ratio IC50 [22]: 6; Ratio IC50 [23]: 4.9; Ratio IC50 [24]: 4; Ratio IC50 [25]: 6.9; Ratio IC50 [26]: 5.6; Ratio IC50 [27]: 4.7; Activity [34]: Active; Activity [33]: 3.27%; Activity [29]: 0.89%; Activity [30]: 0%; Activity [31]: 0.91%; Activity [32]: 0% |
| COc1cccc2c1C(=O)c1c(O)c3c(c(O)c1C2=O)C[C@@](O)(C(=O)CO)C[C@@H]3O[C@H]1C[C@H](N)[C@H](O)[C@H](C)O1 [DOXORUBICIN] | – | 150 | – | – | 960 | 410 | – | – | – | – | – | – | – | – | – | – | – | – | – | – | IC50 at 72 h ([7]; human): 550 nM; IC50 at 72 h ([8]; Chinese hamster, NQO1-deficient V79 cells): 280 nM; IC50 at 72 h [35]: 230 nM |
